Data as given in publication PMC9220501 (Chemico-Biological Interactions, 2022).

Tests used:
Format in all cases: cell-based
[1] = system: cervical adenocarcinoma HeLa; experiment: MTT cytotoxicity assay, HeLa; conditions: Homo sapiens, 72 h, read-out: IC50 HeLa
[2] = system: colon adenocarcinoma LS174; experiment: MTT cytotoxicity assay, LS174; conditions: Homo sapiens, LS174, 72 h, read-out: IC50 LS174
[3] = system: malignant melanoma A375; experiment: MTT cytotoxicity assay, A375; conditions: Homo sapiens, A-375, 72 h, read-out: IC50 A375
Outline: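 A375 cells were kept in RPMI 1640 with 10% FBS, 2 mM L-glutamine, 25 mM HEPES and penicillin-streptomycin at 37 °C and 5% CO2. Cells were seeded at 3000 per well and allowed to adhere for 20 h. They were treated for 72 h, and survival was read by MTT. IC50 is the mean ± SD of three independent experiments.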

[4] = system: chronic myelogenous leukemia K562 cells; experiment: MTT cytotoxicity assay, K562; conditions: Homo sapiens, K562, 72 h, read-out: IC50 K562
[5] = system: lung fibroblasts MRC-5; experiment: MTT cytotoxicity assay, normal MRC-5; conditions: Homo sapiens, MRC5, 72 h, read-out: IC50 MRC-5
[6] = system: lung carcinoma A549; experiment: MTT cytotoxicity assay, A549; conditions: Homo sapiens, A549, 72 h, read-out: IC50 A549

SMILES	IC50 [1]	IC50 [2]	IC50 [3]	IC50 [4]	IC50 [5]	IC50 [6]
COC(=O)C1=C(C)N(C)C(=S)NC1c1ccc(C(=O)O)cc1 (centres unmarked) [4d, 4-(5-(methoxycarbonyl)-1,2,3,4-tetrahydro-1,6-dimethyl-2-thioxopyrimidin-4-yl)benzoic acid]	139 ± 7.64 µM	> 200 µM	199.6 ± 0.59 µM	195 ± 7.62 µM	169 ± 8.98 µM	
COC(=O)C1=C(C)N(C)C(=S)NC1c1ccccc1 (centres unmarked) [4a, Methyl 1,2,3,4-tetrahydro-1,6-dimethyl-2-thioxo-4-phenylpyrimidine-5-carboxylate]	128 ± 15.4 µM	170.5 ± 1.28 µM	123 ± 7.17 µM	163 ± 4.62 µM	92.97 ± 0.59 µM	
COC(=O)C1=C(C)N(C)C(=S)NC1c1ccc([N+](=O)[O-])cc1 (centres unmarked) [4c, Methyl 4-(4′-nitrophenyl)-1,2,3,4-tetrahydro-1,6-dimethyl-2-thioxopyrimidine-5-carboxylate]	122 ± 12.8 µM	185 ± 5.5 µM	158 ± 7.84 µM	193 ± 3.75 µM	88.9 ± 6.31 µM	
COC(=O)C1=C(C)N(C)C(=S)NC1c1ccc(O)c(OC)c1 (centres unmarked) [4e, Methyl 1,2,3,4-tetrahydro-4-(4′-hydroxy-3′-methoxyphenyl)-1,6-dimethyl-2-thioxopyrimidine-5-carboxylate]	157 ± 6.52 µM	196 ± 2.87 µM	176 ± 2.9 µM	197 ± 0.54 µM	114 ± 2.36 µM	
COC(=O)C1=C(C)N(C)C(=S)NC1c1ccc(Cl)cc1 (centres unmarked) [4b, Methyl 4-(4′-chlorophenyl)-1,2,3,4-tetrahydro-1,6-dimethyl-2-thioxopyrimidine-5-carboxylate]	81.8 ± 9.57 µM	153 ± 9.08 µM	102 ± 6.26 µM	95.9 ± 1.85 µM	28.2 ± 0.32 µM	123 ± 6.05 µM
